18 molecules from ChEMBL document CHEMBL1126315, “Pyrrolobenzodiazepines and related systems. 2. Synthesis and biological properties of isonoraptazepine derivatives” (1992) can be followed below.

Common to all, as to type: functional
In experiment [1] the test system is Mus musculus. Briefly: Rotation number in mice was determined at 15 minutes after a dose of 10 mg/Kg. The essentials: (§1)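 Nomura water-wheel test: Swiss inbred mice (5 male, 5 female per group) dosed ip in 1% Tween 80, placed in a water tank with central wheel 1 h later. Wheel rotations counted by photointerrupter on the shaft, read at 9, 12 and 15 min. Mean ± SD vs vehicle controls.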

Experiment [2] relates to Mus musculus. Description: Rotation number in mice was determined at 12 minutes after a dose of 10 mg/Kg. The procedure, abridged:
as §1

For experiment [3], the system named is Mus musculus. Description: Compound was tested for total number of falls in 100 seconds after intraperitoneal administration of 37.5 mg/Kg in mice by rotarod test. The essentials:
(§2)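 Mice (Swiss inbred, 5 male + 5 female per group) dosed ip in 1% Tween 80; Rota-Rod motor coordination assessed 80 min later. Falls counted over a 100 s observation period. Mean ± SEM vs vehicle controls, Dunnett t test.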
On the technique in general: In the rotarod test animals must keep their balance on a rotating rod.

In experiment [4] the test system is Mus musculus. Briefly: Compound was tested for total number of movements in 5 minutes after intraperitoneal administration of 37.5 mg/Kg in mice. The essentials:
(§3)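 Open-field spontaneous activity 60 min after ip dosing in 1% Tween 80; Swiss inbred mice, 10 per group (5 male, 5 female), placed singly in 19 × 25 cm cages and monitored continuously for 5 min. Total movements as mean ± SEM vs vehicle controls.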

The test system of experiment [5] is Mus musculus. Description: Rotation number in mice was determined at 9 minutes after a dose of 10 mg/Kg. The procedure, abridged:
as §1

The subject of experiment [6] is Mus musculus. Briefly: Compound was tested for myorelaxant action (time in seconds on the horizontal wire with forelegs) after intraperitoneal administration of 37.5 mg/Kg in mice by traction test. The essentials:
(§4)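 Traction test on Swiss inbred mice, 10 per group (5 male, 5 female), dosed ip in 1% Tween 80; run 70 min after dosing. Time for animals to place hind legs on horizontal wire recorded in seconds. Mean ± SEM vs vehicle-treated controls, Dunnett t test.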

Experiment [7] has as its system Mus musculus. Description: Total number of movements in 5 minutes after intraperitoneal administration of 75 mg/Kg in mice. The essentials:
as §3

Experiment [8] deals with Mus musculus. Briefly: Total number of falls in 100 seconds after intraperitoneal administration of 75 mg/Kg in mice by rotarod test. The procedure, abridged:
as §2

The subject of experiment [9] is Mus musculus. Briefly: Myorelaxant action (time in seconds on the horizontal wire with forelegs) after intraperitoneal administration of 75 mg/Kg in mice by traction test. The essentials:
as §4

Experiment [10] concerns Mus musculus. Briefly: Total number of explored holes in 5 minutes after intraperitoneal administration of 75 mg/Kg in mice. The procedure, abridged:
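Hole-board exploration at 65 min after ip dosing (1% Tween 80 vehicle) in Swiss inbred mice, 10 per group (5 male, 5 female). Holes explored counted by infrared detector below the hole lines over 5 min. Mean ± SEM vs vehicle controls, Dunnett t test.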

The subject of experiment [11] is Mus musculus. Briefly: Compound at an intraperitoneal dose of 10 mg/Kg was tested for the inhibition of abdominal constriction in mice. Particulars: Abdomen, ip. The procedure, abridged:
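Swiss inbred mice (25 ± 3 g), 10 per group (5 male, 5 female), given compound ip in 1% Tween 80. Clonidine 0.1 mg/kg po 30 min later, then phenylquinone 3.75 mg/kg ip in 5% aqueous ethanol 20 min after that. Writhing counted by observer over 10 min starting 5 min post-injection; % inhibition relative to controls.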

Experiment [12] has as its system Mus musculus. Briefly: Writhing number was determined against clonidine induced analgesia by the compound at an intraperitoneal dose of 10 mg/Kg in mice.
The subject of experiment [13] is Mus musculus. Description: Compound was tested for total number of explored holes in 5 minutes after intraperitoneal administration of 10 mg/Kg in mice. The procedure, abridged: (§5)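 Swiss inbred mice (25 ± 3 g), groups of 10 (5 male, 5 female), given drug ip in 1% Tween 80; vehicle-treated controls. Single sequence per animal: open-field movements counted over 5 min at 60 min, hole-board explorations (infrared counting, 5 min) at 65 min, traction-test wire time at 70 min, Rota-Rod falls over 100 s at 80 min. Mean ± SEM, Dunnett t test.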

The subject of experiment [14] is Mus musculus. Description: Rotation number in mice was determined at 15 minutes after a dose of 5 mg/Kg. The procedure, abridged:
(§6)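 Nomura water-wheel test in Swiss inbred mice (25 ± 3 g), groups of 10 (5 male, 5 female). Drug given ip in 1% Tween 80, single dose. Mouse placed in a water tank with a central wheel 1 h after dosing. Wheel rotations counted by photointerrupter, read at 9, 12 and 15 min. Mean ± SD versus vehicle controls.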

Experiment [15] concerns Mus musculus. Briefly: Rotation number in mice was determined at 9 minutes after a dose of 5 mg/Kg. The procedure, abridged: as §6
The subject of experiment [16] is Mus musculus. Description: Compound was tested for myorelaxant action (time in seconds on the horizontal wire with forelegs) after intraperitoneal administration of 10 mg/Kg in mice by traction test. The essentials: as §5
Experiment [17] relates to Mus musculus. Briefly: Rotation number in mice was determined at 12 minutes after a dose of 2.5 mg/Kg. The essentials:
as §6

The subject of experiment [18] is Mus musculus. Description: Rotation number in mice was determined at 9 minutes after a dose of 2.5 mg/Kg. The procedure, abridged: as §6
The test system of experiment [19] is Mus musculus. Briefly: Rotation number in mice was determined at 15 minutes after a dose of 2.5 mg/Kg. The procedure, abridged:
as §6

The test system of experiment [20] is Mus musculus. Briefly: Compound was tested for total number of movements in 5 minutes after intraperitoneal administration of 10 mg/Kg in mice. The procedure, abridged: as §5
The test system of experiment [21] is Mus musculus. Description: Compound was tested for total number of falls in 100 seconds after intraperitoneal administration of 10 mg/Kg in mice by rotarod test. The procedure, abridged: as §5
The subject of experiment [22] is Mus musculus. Briefly: Rotation number in mice was determined at 12 minutes after a dose of 5 mg/Kg. The procedure, abridged: as §6

In the case of `c1ccc2c(c1)CN1CCNCC1c1cccn1-2` (stereo unspecified), the Rotation number was determined as 12 in [1], 10 in experiment [2] and 17 in experiment [5]. In addition, in experiment [3], the Activity is on record as 3. The molecule also registered a Spontaneous motor activity in [4] of 111. The molecule also had a Time in experiment [6] of 4.9 s.

Regarding `O=C1CNCC2c3cccn3-c3ccccc3CN12` (stereo unspecified), the Rotation number in [1] is reported as 10; in experiment [2] it was 17; in [5], 15.

In [7], `CN1CCN2Cc3ccccc3-n3cccc3C2C1` (stereo unspecified) yielded a Spontaneous motor activity of 96. This molecule also came in with an Activity in experiment [8] of 5. Also, the values for the Rotation number in experiment [1], in [2] and in experiment [5] were 11, 16 and 21, respectively. This molecule also registered a Time in [9] of 4.4 s. The same molecule gave an Exploratory activity in experiment [10] of 3.8.

For the molecule `O=C1CN(Cc2ccc(F)cc2)CC2c3cccn3-c3ccccc3CN12` (stereo unspecified), in experiment [7], the Spontaneous motor activity is listed as 178. The Activity in [8] is 1.8. Also, in [9], the Time stood at 4.2 s. In addition, the Exploratory activity in experiment [10] is listed as 6.

In the case of `CN1CC(=O)N2Cc3ccccc3-n3cccc3C2C1` (stereo unspecified), the Spontaneous motor activity in experiment [7] amounted to 90. Besides, the Activity in experiment [8] was found to be 8.7. Also, the Rotation number came to 10 in experiment [1], 14 in experiment [2] and 17 in experiment [5]. Also, the Time in [9] was 1 s. This molecule showed an Exploratory activity in [10] of 13.

Molecule `CCN1CC(=O)N2Cc3ccccc3-n3cccc3C2C1` (stereo unspecified) gave a Spontaneous motor activity in experiment [7] of 285. This molecule also came in with an Activity in experiment [8] of 0.4. Further, the figures for the Rotation number in [1], in experiment [2] and in experiment [5] were 22, 17 and 22, respectively. In [9], the Time stood at 2.1 s. Moreover, the Exploratory activity in [10] turned out to be 9.8.

Regarding `CC(=O)N1CC(=O)N2Cc3ccccc3-n3cccc3C2C1` (stereo unspecified), the Spontaneous motor activity in experiment [7] was found to be 121. Besides, in experiment [8], the Activity is recorded as 1. Also, the values for the Rotation number in experiment [1], in experiment [2] and in [5] were 49, 57 and 54, respectively. The Time in [9] came out at 3.5 s. For the same molecule, the Exploratory activity in experiment [10] is listed as 10.7.

On to `CC(=O)N1CCN2Cc3ccccc3-n3cccc3C2C1` (stereo unspecified), for which the Rotation number in [1] came out at 17; in [2], 23; in experiment [5], 21.

As a reminder, the inhibition in vivo is the drop in the measured response relative to a control, in per cent. As to `O=C1NCC(=O)N2Cc3ccccc3-n3cccc3C12` (stereo unspecified), the Spontaneous motor activity in [7] was 247. The Activity in experiment [8] was 2.5. The results for the Rotation number in [1], in experiment [2] and in [5] were 11, 15 and 18, respectively. This molecule also had an inhibition in vivo at 10 mg/kg in experiment [11] of 43%. This molecule also yielded a Time in [9] of 5.5 s. The same molecule registered an Exploratory activity in experiment [10] of 14.7. In [12], this molecule showed a Writhing number of 12.

On to `O=C1CN(Cc2ccccc2)CC2c3cccn3-c3ccccc3CN12` (stereo unspecified), for which the figures for the Rotation number in [1], in [2] and in [5] were 31, 41 and 45, respectively.

With `C=CCN1CCN2Cc3ccccc3-n3cccc3C2C1` (stereo unspecified), the Rotation number is listed as 14 in experiment [1], 16 in experiment [2] and 16 in [5].

`O=C1CC2c3cccn3-c3ccccc3CN2C(=O)CN1` (stereo unspecified): in [7], the Spontaneous motor activity worked out at 173. The molecule also had an Activity in experiment [8] of 0.6. In addition, the Rotation number is given as 27 in experiment [1], 27 in experiment [2] and 35 in experiment [5]. Besides, the Time in experiment [9] is reported as 2.3 s. Also, in [10], the Exploratory activity came to 17.2.

On to `O=C(c1ccc(Cl)cc1)N1CCN2Cc3ccccc3-n3cccc3C2C1` (stereo unspecified), for which the Rotation number in experiment [1] is recorded as 7; in [2] it was 6; in experiment [5], 7.

Take `Clc1ccc(CN2CCN3Cc4ccccc4-n4cccc4C3C2)cc1` (stereo unspecified): the Spontaneous motor activity in experiment [7] is 142. The same molecule had an Activity in experiment [8] of 2.1. Also, the Rotation number is reported as 11 in experiment [1], 14 in [2] and 22 in [5]. The same molecule displayed a Time in experiment [9] of 2 s. Also, in [10], the Exploratory activity was 9.3.

Turning to `O=C1CN(Cc2ccc(Cl)cc2)CC2c3cccn3-c3ccccc3CN12` (stereo unspecified), in [11], the inhibition in vivo at 10 mg/kg worked out at 63%. The Writhing number in experiment [12] is 8.

Molecule `CCN1CCN2Cc3ccccc3-n3cccc3C2C1` (stereo unspecified) displayed a Spontaneous motor activity in experiment [7] of 188. This molecule came in with an Activity in [8] of 1.1. The Rotation number in experiment [1] was found to be 24; in experiment [2] it was 27; in [5] it was 30. In experiment [9], this molecule gave a Time of 3.1 s. The Exploratory activity in experiment [10] turned out to be 7.6.

Regarding `CN1CCN2c3ccccc3Cn3cccc3C2C1` (stereo unspecified) [APTAZAPINE], the values for the Exploratory activity in [13] and in [10] were 8.8 and 0.5, respectively. The Spontaneous motor activity in [7] amounted to 59; in experiment [20] it was 168. The Rotation number in experiment [14] was determined as 2; in experiment [15] it was 5; in [1], 2; in experiment [2] it was 5; in experiment [17], 3; in experiment [18], 12. Further, the Rotation number came to 2 in experiment [19], 8 in [5] and 8 in experiment [22]. The values for the Activity in experiment [8] and in experiment [21] were 6.5 and 5, respectively. Further, the Time in [16] stood at 2.5 s; in experiment [9], 8.1 s. Moreover, the inhibition in vivo at 10 mg/kg in experiment [11] came to 14%. The molecule also came in with a Writhing number in [12] of 18.

As for `CN(C)CCCN1c2ccccc2CCc2ccccc21` [IMIPRAMINE], the Rotation number in experiment [1] amounted to 36; in experiment [2] it was 40; in experiment [5], 48. This molecule came in with an inhibition in vivo at 10 mg/kg in experiment [11] of 100%. This molecule also came in with an Activity in experiment [3] of 4.8. In experiment [4], this molecule came in with a Spontaneous motor activity of 183. In experiment [6], this molecule yielded a Time of 5.7 s.
